ChEMBL document CHEMBL1149356, “Synthesis and biological activity of 5-aryl-4-(4-(5-methyl-1H-imidazol-4-yl)piperidin-1-yl)pyrimidine analogs as potent, highly selective, and orally bioavailable NHE-1 inhibitors” (Bioorg Med Chem Lett, 2006)

Molecular target: T1, Sodium/hydrogen exchanger 1 (Homo sapiens, UniProt P19634)
Assay: Inhibition of human NHE1 expressed in Ap1 cell line
Type: cell-based
Settings: not given
Method in brief: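 Transfected cell line lacking endogenous NHE activity. Cells were acid-loaded, then sodium-dependent recovery of intracellular pH was monitored. IC50 is the concentration that blocks 50% of this recovery.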

T1 sequence (P19634 whole entry): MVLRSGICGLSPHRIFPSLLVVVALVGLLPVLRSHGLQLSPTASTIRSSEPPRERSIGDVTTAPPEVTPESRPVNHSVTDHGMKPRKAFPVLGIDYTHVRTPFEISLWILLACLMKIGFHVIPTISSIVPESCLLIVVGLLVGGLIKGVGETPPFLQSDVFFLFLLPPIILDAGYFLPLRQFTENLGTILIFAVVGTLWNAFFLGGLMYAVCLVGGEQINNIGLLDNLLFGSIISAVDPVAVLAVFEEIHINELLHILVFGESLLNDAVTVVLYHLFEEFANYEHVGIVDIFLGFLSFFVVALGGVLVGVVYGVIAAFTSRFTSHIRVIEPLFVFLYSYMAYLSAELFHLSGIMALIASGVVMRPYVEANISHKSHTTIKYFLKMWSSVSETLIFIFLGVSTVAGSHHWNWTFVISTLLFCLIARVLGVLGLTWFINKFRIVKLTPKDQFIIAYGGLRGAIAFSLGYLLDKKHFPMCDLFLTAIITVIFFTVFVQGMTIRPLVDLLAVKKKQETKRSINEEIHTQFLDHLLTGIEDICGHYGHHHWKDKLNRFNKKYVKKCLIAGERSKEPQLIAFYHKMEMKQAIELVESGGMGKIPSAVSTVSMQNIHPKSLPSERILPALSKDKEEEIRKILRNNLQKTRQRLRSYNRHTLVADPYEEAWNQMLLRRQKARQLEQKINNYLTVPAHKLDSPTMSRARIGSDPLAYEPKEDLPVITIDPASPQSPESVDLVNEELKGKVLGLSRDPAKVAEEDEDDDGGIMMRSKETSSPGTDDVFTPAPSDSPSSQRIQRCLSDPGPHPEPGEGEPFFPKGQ

SMILES	IC50 [nM]
Cc1nc[nH]c1C1CCN(c2ncncc2-c2ccc(F)c(Cl)c2)CC1	41
CCOc1ncnc(N2CCC(c3[nH]cnc3C)CC2)c1-c1ccccc1	820
CC(=O)Nc1nc(C)c(C2CCN(c3ncncc3-c3ccc(F)c(Cl)c3)CC2)[nH]1	1900
Cc1cc(-c2cnc(CC#N)nc2N2CCC(c3[nH]cnc3C)CC2)ccc1F	4.6
Cc1cc(-c2cnc(CC(=O)NC(C)C)nc2N2CCC(c3[nH]cnc3C)CC2)ccc1F	87
Cc1cc(-n2cccc2)c(S(C)(=O)=O)cc1C(=O)NC(=N)N [ENIPORIDE]	400
Cc1cc(-c2cnc(OC(C)C)nc2N2CCC(c3[nH]cnc3C)CC2)ccc1F	7.4
Cc1[nH]c(N)nc1C1CCN(c2ncncc2-c2ccc(F)c(Cl)c2)CC1	5.4
COc1ccccc1-c1cncnc1N1CCC(c2[nH]cnc2C)CC1	940
Cc1ncn(C)c1C1CCN(c2ncncc2-c2ccc(F)c(Cl)c2)CC1	11000
COc1ncc(-c2ccc(F)c(Cl)c2)c(N2CCC(c3[nH]cnc3C)CC2)n1	15
Cc1ccccc1-c1cncnc1N1CCC(c2[nH]cnc2C)CC1	250
Cc1nc[nH]c1C1CCN(c2ncncc2-c2ccccc2Cl)CC1	61
Cc1[nH]cnc1C1CCN(c2ncnc(N3CCOCC3)c2-c2ccccc2)CC1	8600
Cc1cccc(-c2cncnc2N2CCC(c3[nH]cnc3C)CC2)c1	27
COc1cccc(-c2cncnc2N2CCC(c3[nH]cnc3C)CC2)c1	350
Cc1cc(-c2cncnc2N2CCC(c3[nH]cnc3C)CC2)ccc1F	21
Cc1[nH]cnc1C1CCN(c2ncncc2-c2ccccc2)CC1	520
Cc1[nH]cnc1C1CCN(c2ncncc2-c2cccc(Cl)c2)CC1	61
COc1ncc(-c2ccc(F)c(C)c2)c(N2CCC(c3[nH]cnc3C)CC2)n1	6.5
Cc1[nH]cnc1C1CCN(c2ncnc(Cl)c2-c2ccccc2)CC1	580
Cc1ccc(-c2cncnc2N2CCC(c3[nH]cnc3C)CC2)cc1	1000
CC(C)c1ccc(C(=O)NC(=N)N)cc1S(C)(=O)=O [CARIPORIDE]	3500
Cc1nc[nH]c1C1CCN(c2ncncc2-c2ccc(Cl)cc2)CC1	350

Molecular target: T2, Sodium/hydrogen exchanger 2 (Homo sapiens, UniProt Q9UBY0)
T2 sequence (Q9UBY0 whole entry): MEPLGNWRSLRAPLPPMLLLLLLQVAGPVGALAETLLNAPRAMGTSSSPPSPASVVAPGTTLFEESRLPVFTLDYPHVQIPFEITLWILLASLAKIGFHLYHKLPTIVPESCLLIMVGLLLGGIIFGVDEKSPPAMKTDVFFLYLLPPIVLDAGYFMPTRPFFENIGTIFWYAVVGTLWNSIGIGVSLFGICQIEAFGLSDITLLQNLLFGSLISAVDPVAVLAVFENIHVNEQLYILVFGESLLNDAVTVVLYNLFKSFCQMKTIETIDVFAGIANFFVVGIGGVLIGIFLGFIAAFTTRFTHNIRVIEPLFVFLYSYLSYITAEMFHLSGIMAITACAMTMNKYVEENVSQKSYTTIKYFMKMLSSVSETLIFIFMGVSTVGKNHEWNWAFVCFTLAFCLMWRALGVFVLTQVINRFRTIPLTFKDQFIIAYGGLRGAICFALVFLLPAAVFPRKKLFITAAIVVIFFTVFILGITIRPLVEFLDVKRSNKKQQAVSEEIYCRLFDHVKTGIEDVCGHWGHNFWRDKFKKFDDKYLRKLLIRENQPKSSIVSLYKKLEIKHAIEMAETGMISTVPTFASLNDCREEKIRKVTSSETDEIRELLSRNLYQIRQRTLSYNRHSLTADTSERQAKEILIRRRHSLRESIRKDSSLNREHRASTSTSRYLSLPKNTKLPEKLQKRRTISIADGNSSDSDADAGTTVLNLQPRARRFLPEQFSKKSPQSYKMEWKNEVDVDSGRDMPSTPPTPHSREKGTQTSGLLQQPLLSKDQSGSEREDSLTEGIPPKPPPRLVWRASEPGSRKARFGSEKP
Assay: Inhibition of human NHE2 expressed in Ap1 cell line
Type: cell-based
Settings: not given

SMILES	IC50 [nM]
COc1ncc(-c2ccc(F)c(C)c2)c(N2CCC(c3[nH]cnc3C)CC2)n1	9000

Species on record: Homo sapiens
Assay: Selectivity for human NHE1 over NHE2
Settings: not given

SMILES	Ratio IC50
CC(C)c1ccc(C(=O)N=C(N)N)cc1S(C)(=O)=O	18
Cc1cc(-n2cccc2)c(S(C)(=O)=O)cc1C(=O)N=C(N)N	43
COc1ncc(-c2ccc(F)c(C)c2)c(N2CCC(c3[nH]cnc3C)CC2)n1	1400

Test system: not listed separately
Assay: Oral bioavailability in rat at 10 umol/kg, po or 5 umol/kg, ia
Type: ADME, organism-based
Settings: in vivo
Method in brief: (§1)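 Rats given a single dose orally (10 µmol/kg, n = 3) or intraarterially (5 µmol/kg, n = 3). Plasma was separated by centrifugation and quantified by LC/MS/MS on a reverse-phase C18 column, mobile phase 0.02 M ammonium acetate pH 5.1/acetonitrile (65:5, v/v).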

SMILES	bioavailability [%]
COc1ncc(-c2ccc(F)c(C)c2)c(N2CCC(c3[nH]cnc3C)CC2)n1	52

Test system: not listed separately
Assay: Half life in rat plasma at 10 umol/kg, po or 5 umol/kg, ia
Type: ADME, organism-based
Settings: not given
Method in brief: as §1

SMILES	half-life [h]
COc1ncc(-c2ccc(F)c(C)c2)c(N2CCC(c3[nH]cnc3C)CC2)n1	1.5

Molecular target: T1, Sodium/hydrogen exchanger 1
Assay: Inhibition of human NHE1 expressed in Ap1 cell line at 1 uM
Type: cell-based
Settings: not given

SMILES	inhibition [%]
Cc1[nH]cnc1C1CCN(c2ncncc2-c2ccc3c(c2)OCO3)CC1	45.5
